In paper PMC3517215 (Journal of medicinal chemistry, 2011):
Where “and” joins values, the source holds several entries; their conditions need not be identical. Identical values can stand only once.

Target: T1, human sEH (Homo sapiens, UniProt P34913)
T1 sequence (P34913 1-555): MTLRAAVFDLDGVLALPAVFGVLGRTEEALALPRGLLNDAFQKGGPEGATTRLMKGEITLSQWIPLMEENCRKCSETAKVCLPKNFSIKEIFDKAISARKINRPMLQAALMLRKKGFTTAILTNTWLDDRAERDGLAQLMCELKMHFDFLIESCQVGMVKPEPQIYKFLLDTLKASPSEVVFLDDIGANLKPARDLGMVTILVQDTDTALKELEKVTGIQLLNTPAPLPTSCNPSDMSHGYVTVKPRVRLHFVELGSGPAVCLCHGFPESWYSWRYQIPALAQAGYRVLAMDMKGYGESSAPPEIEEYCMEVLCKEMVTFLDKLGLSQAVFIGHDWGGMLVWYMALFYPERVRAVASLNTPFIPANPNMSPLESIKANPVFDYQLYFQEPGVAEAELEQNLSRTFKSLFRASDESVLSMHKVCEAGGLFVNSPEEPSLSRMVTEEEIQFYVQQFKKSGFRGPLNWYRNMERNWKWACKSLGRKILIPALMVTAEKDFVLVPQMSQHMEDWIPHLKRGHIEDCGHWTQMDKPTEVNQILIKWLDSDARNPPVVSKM
Test: Human sEH inhibition, fluorescent assay with CMNPC substrate
Format: biochemical
How it was run: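 Recombinant human sEH from baculovirus-infected Sf9 cells, purified by His-tag affinity, TEV cleavage and anion exchange. Enzyme (1 nM) preincubated 10 min with test compound (DMSO) in 25 mM Bis-Tris/HCl pH 7.0 at 30 °C, then CMNPC added (5 μM). 6-Methoxy-2-naphthaldehyde fluorescence (ex 330/em 465 nm) read over 10 min. IC50 by regression of ≥6 points (≥3 linear); mean of three runs.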

Compound: O=C(NCCCc1ccccc1)C1CCCCC1 [Compound 6]
- fold improvement in inhibition relative to compounds 4 or 5: > 5 fold

Compound: O=C(NCCCc1ccccc1)C1CC=CCC1 (stereo not shown) [Compound 7]
- fold improvement in inhibition relative to compounds 4 or 5: > 5 fold

Compound: O=C(NCCCc1ccccc1)C1CCC(C(F)(F)F)CC1 (stereo not shown) [Compound 8]
- fold improvement over the non-substituted derivatives (4–7): 3.5–15 fold

Compound: CC(C)(C)C1CCC(C(=O)NCCCc2ccccc2)CC1 (stereo not shown) [Compound 9]
- fold improvement over the non-substituted derivatives (4–7): 3.5–15 fold

Compound: O=C(NCCCc1ccccc1)C1CCc2ccccc2C1 (stereo not shown) [Compound 20]
- fold improvement in inhibition potency relative to compound 19: 3 fold

Compound: O=C(NCCc1ccccc1)C12CC3CC(CC(C3)C1)C2 [Compound 25]
- fold decrease in inhibition potency relative to compound 19: 4–6 fold

Compound: O=C(NCCCCc1ccccc1)C12CC3CC(CC(C3)C1)C2 [Compound 26]
- fold decrease in inhibition potency relative to compound 19: 4–6 fold

Compound: CCOC(=O)c1ccc(NC(=O)C23CC4CC(CC(C4)C2)C3)cc1 [Compound 27]
- fold better inhibition in comparison with compound 28: > 10 fold

Compound: COC(=O)c1ccc(CNC(=O)C23CC4CC(CC(C4)C2)C3)cc1 [Compound 29]
- fold better inhibition than compound 27: ~10 fold

Compound: COC(=O)c1ccc(CCNC(=O)C23CC4CC(CC(C4)C2)C3)cc1 [Compound 30]
- fold loss in inhibition potency relative to compound 29: > 7 fold

Compound: COC(=O)c1ccc2cc(NC(=O)C34CC5CC(CC(C5)C3)C4)ccc2c1 [Compound 31, methyl 6-(1-adamantanecarboxamido)naphthalene-2-carboxylate]
- fold loss in inhibition potency relative to compound 29: 7 fold and > 7 fold

Compound: COC(=O)c1ccc(CNC(=O)C2CCc3ccccc3C2)cc1 (stereo not shown) [Compound 32, methyl 4-((1,2,3,4-tetrahydronaphthalene-2-carboxamido)methyl)benzoate]
- fold improvement relative to compound 29: 5 fold

Compound: COC(=O)c1ccc(CNC(=O)c2ccc3ccccc3c2)cc1 [Compound 33]
- fold less potent compared to compound 32: 3 fold
